# According to ChEMBL document CHEMBL5724801, “EUbOPEN Chemogenomics Library - Multiplex” (2024):
# Values joined by “and” are separate entries in the source; they are usually repeats but may differ in a detail not shown here. Identical values can stand only once.
# Test system: U2OS
# Assay: Multiplex assay against U2OS
# Format: toxicity, cell-based
# Settings: human, 12 h, 1 µM, compound concentration 1 uM
# Procedure, shortened: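 Cells stained live at seeding with Hoechst33342, BioTracker Green Microtubule Cytoskeleton Dye, MitoTracker Red and Annexin V Alexa Fluor 680 were imaged on a CQ1 microscope at 37°C and 5% CO2 after compound addition. Their classification by CellPathfinder machine-learning gating ran from Hoechst high-intensity objects versus normal cells, to healthy, pyknosed or fragmented nuclei among normal cells, to mitotic or apoptotic among pyknosed cells. Tubulin, mitochondrial-mass and membrane-permeability phenotypes are per cents of healthy-nucleus cells.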
SMILES,Population Apoptotic (%),Population Fragmented Nuclei (%),Population Healthy Nuclei (%),Population Hoechst High Intensity Objects (%),Population Membrane Permeable-Phenotype (%),Population Mitochondria Different-Phenotype (%),Population Mitotic Cells (%),Population Normal (%),Population Pyknosed Nuclei (%),Population Tubulin-Different-Phenotype (%)
CCCCC[C@H](O)/C=C/[C@H]1[C@H](O)CC(=O)[C@@H]1CCCCCCC(=O)O [ALPROSTADIL],100% and 77%,31% and 11%,62% and 81%,1% and 0%,4% and 9%,2% and 5%,0% and 22%,98% and 100%,6%,2% and 6%
COC(c1ccccc1)(c1ccccc1)[C@H](Oc1nc(C)cc(C)n1)C(=O)O [AMBRISENTAN],95% and 100%,26% and 21%,62% and 72%,2%,3% and 8%,0% and 3%,4% and 0%,97%,10% and 5%,1%

# Same assay, conditions: human, 12 h, 1 µM, compound concentration 1 uM
row,SMILES,Total Cell Count
1,CCCCC[C@H](O)/C=C/[C@H]1[C@H](O)CC(=O)[C@@H]1CCCCCCC(=O)O [ALPROSTADIL],219 and 132
2,COC(c1ccccc1)(c1ccccc1)[C@H](Oc1nc(C)cc(C)n1)C(=O)O [AMBRISENTAN],209 and 87

# Same assay, conditions: human, 12 h, 10 µM, compound concentration 10 uM
SMILES,Population Apoptotic (%),Population Fragmented Nuclei (%),Population Healthy Nuclei (%),Population Hoechst High Intensity Objects (%),Population Membrane Permeable-Phenotype (%),Population Mitochondria Different-Phenotype (%),Population Mitotic Cells (%),Population Normal (%),Population Pyknosed Nuclei (%),Population Tubulin-Different-Phenotype (%)
CCCCC[C@H](O)/C=C/[C@H]1[C@H](O)CC(=O)[C@@H]1CCCCCCC(=O)O [ALPROSTADIL],71% and 77%,23% and 15%,69% and 75%,1% and 2%,1% and 5%,0% and 3%,28% and 22%,98% and 97%,6% and 8%,0% and 5%
COC(c1ccccc1)(c1ccccc1)[C@H](Oc1nc(C)cc(C)n1)C(=O)O [AMBRISENTAN],61% and 100%,28% and 19%,63% and 72%,2% and 0%,4%,2% and 0%,–,97% and 99%,7%,1% and 0%

# Same assay, conditions: human, 12 h, 10 µM, compound concentration 10 uM
row,SMILES,Total Cell Count
1,CCCCC[C@H](O)/C=C/[C@H]1[C@H](O)CC(=O)[C@@H]1CCCCCCC(=O)O [ALPROSTADIL],222 and 104
2,COC(c1ccccc1)(c1ccccc1)[C@H](Oc1nc(C)cc(C)n1)C(=O)O [AMBRISENTAN],232 and 104

# Same assay, conditions: human, 24 h, 1 µM, compound concentration 1 uM
SMILES,Population Apoptotic (%),Population Fragmented Nuclei (%),Population Healthy Nuclei (%),Population Hoechst High Intensity Objects (%),Population Membrane Permeable-Phenotype (%),Population Mitochondria Different-Phenotype (%),Population Mitotic Cells (%),Population Normal (%),Population Pyknosed Nuclei (%),Population Tubulin-Different-Phenotype (%)
CCCCC[C@H](O)/C=C/[C@H]1[C@H](O)CC(=O)[C@@H]1CCCCCCC(=O)O [ALPROSTADIL],91% and 87%,25% and 14%,65% and 75%,1% and 0%,5% and 8%,2% and 4%,8% and 12%,98% and 99%,9%,3%
COC(c1ccccc1)(c1ccccc1)[C@H](Oc1nc(C)cc(C)n1)C(=O)O [AMBRISENTAN],95% and 100%,27% and 23%,63% and 66%,0%,4% and 1%,1% and 2%,4% and 0%,99%,8% and 10%,1%

# Same assay, conditions: human, 24 h, 1 µM, compound concentration 1 uM
row,SMILES,Total Cell Count
1,CCCCC[C@H](O)/C=C/[C@H]1[C@H](O)CC(=O)[C@@H]1CCCCCCC(=O)O [ALPROSTADIL],263 and 166
2,COC(c1ccccc1)(c1ccccc1)[C@H](Oc1nc(C)cc(C)n1)C(=O)O [AMBRISENTAN],248 and 111

# Same assay, conditions: human, 24 h, 10 µM, compound concentration 10 uM
SMILES,Population Apoptotic (%),Population Fragmented Nuclei (%),Population Healthy Nuclei (%),Population Hoechst High Intensity Objects (%),Population Membrane Permeable-Phenotype (%),Population Mitochondria Different-Phenotype (%),Population Mitotic Cells (%),Population Normal (%),Population Pyknosed Nuclei (%),Population Tubulin-Different-Phenotype (%)
CCCCC[C@H](O)/C=C/[C@H]1[C@H](O)CC(=O)[C@@H]1CCCCCCC(=O)O [ALPROSTADIL],94% and 100%,19% and 12%,74% and 76%,1% and 0%,5% and 4%,0% and 2%,5% and 0%,98% and 99%,6% and 10%,3% and 1%
COC(c1ccccc1)(c1ccccc1)[C@H](Oc1nc(C)cc(C)n1)C(=O)O [AMBRISENTAN],84% and 80%,25% and 13%,65% and 77%,1% and 0%,7%,2%,16% and 20%,98% and 100%,9% and 8%,3% and 5%

# Same assay, conditions: human, 24 h, 10 µM, compound concentration 10 uM
row,SMILES,Total Cell Count
1,CCCCC[C@H](O)/C=C/[C@H]1[C@H](O)CC(=O)[C@@H]1CCCCCCC(=O)O [ALPROSTADIL],271 and 131
2,COC(c1ccccc1)(c1ccccc1)[C@H](Oc1nc(C)cc(C)n1)C(=O)O [AMBRISENTAN],273 and 115

# Same assay, conditions: human, 48 h, 1 µM, compound concentration 1 uM
SMILES,Population Apoptotic (%),Population Fragmented Nuclei (%),Population Healthy Nuclei (%),Population Hoechst High Intensity Objects (%),Population Membrane Permeable-Phenotype (%),Population Mitochondria Different-Phenotype (%),Population Mitotic Cells (%),Population Normal (%),Population Pyknosed Nuclei (%),Population Tubulin-Different-Phenotype (%)
CCCCC[C@H](O)/C=C/[C@H]1[C@H](O)CC(=O)[C@@H]1CCCCCCC(=O)O [ALPROSTADIL],87% and 95%,22% and 18%,68% and 71%,2% and 3%,4% and 6%,2% and 5%,12% and 4%,97% and 96%,9%,2% and 6%
COC(c1ccccc1)(c1ccccc1)[C@H](Oc1nc(C)cc(C)n1)C(=O)O [AMBRISENTAN],89% and 93%,17%,70% and 72%,2%,2% and 0%,1%,10% and 6%,97%,11% and 10%,0%

# Same assay, conditions: human, 48 h, 1 µM, compound concentration 1 uM
row,SMILES,Total Cell Count
1,CCCCC[C@H](O)/C=C/[C@H]1[C@H](O)CC(=O)[C@@H]1CCCCCCC(=O)O [ALPROSTADIL],367 and 236
2,COC(c1ccccc1)(c1ccccc1)[C@H](Oc1nc(C)cc(C)n1)C(=O)O [AMBRISENTAN],333 and 151

# Same assay, conditions: human, 48 h, 10 µM, compound concentration 10 uM
SMILES,Population Apoptotic (%),Population Fragmented Nuclei (%),Population Healthy Nuclei (%),Population Hoechst High Intensity Objects (%),Population Membrane Permeable-Phenotype (%),Population Mitochondria Different-Phenotype (%),Population Mitotic Cells (%),Population Normal (%),Population Pyknosed Nuclei (%),Population Tubulin-Different-Phenotype (%)
CCCCC[C@H](O)/C=C/[C@H]1[C@H](O)CC(=O)[C@@H]1CCCCCCC(=O)O [ALPROSTADIL],88% and 100%,13% and 11%,76% and 77%,0% and 2%,4% and 6%,0% and 1%,11% and 0%,99% and 97%,10%,3% and 4%
COC(c1ccccc1)(c1ccccc1)[C@H](Oc1nc(C)cc(C)n1)C(=O)O [AMBRISENTAN],87% and 81%,21% and 13%,68% and 79%,3% and 0%,4% and 2%,2% and 0%,12% and 18%,96% and 100%,10% and 6%,3% and 2%

# Same assay, conditions: human, 48 h, 10 µM, compound concentration 10 uM
row,SMILES,Total Cell Count
1,CCCCC[C@H](O)/C=C/[C@H]1[C@H](O)CC(=O)[C@@H]1CCCCCCC(=O)O [ALPROSTADIL],362 and 165
2,COC(c1ccccc1)(c1ccccc1)[C@H](Oc1nc(C)cc(C)n1)C(=O)O [AMBRISENTAN],388 and 174
